One test relates to SK-BR-3. Nature of the test: Antiproliferative activity against human ER deficient SKBR3 cells over expressing HER2. It counts as functional, cell-based. The method, boiled down: (§1)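 Growth inhibition was measured in the listed cell lines. IC50 is the compound concentration that inhibits cellular growth by 50%. Values are mean ± standard error from at least two separate experiments, each run in triplicate.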

The next test deals with MCF7. Put plainly: Antiproliferative activity against human MCF7 cells expressing ER. It counts as functional, cell-based. The method, boiled down:
as §1

Test [1] addresses T1, Heat shock protein HSP90 (Homo sapiens) (UniProt P07900+P08238). Put plainly: Inhibition of Hsp90 in human MCF7 cells assessed as Her2 degradation by Western blot analysis. It counts as cell-based. (A western blot detects proteins with antibodies after separation by electrophoresis.)
Test [2] addresses T1, Heat shock protein HSP90 (Homo sapiens). Put plainly: Inhibition of Hsp90 in human MCF7 cells assessed as c-Raf degradation by Western blot analysis. Type of test: cell-based.
The target of test [3] is MCF-7 and SKBr-3 cells (Homo sapiens). Nature of the test: Antiproliferative activity against human MCF7 and SKBr3 cells.

Data on 22 compounds can be found in ChEMBL document CHEMBL1177761, “Click chemistry to probe Hsp90: Synthesis and evaluation of a series of triazole-containing novobiocin analogues” (Bioorg Med Chem Lett, 2010).

Several values for one entry are separate records, joined by “and”; a condition that tells them apart may be missing. Equal entries are not always repeated. Activity calls are given as the source filed them. No cut-off for these calls is given here.

As for `CC(=O)Oc1ccc2cc(-n3cc(-c4ccc(F)cc4F)nn3)c(=O)oc2c1C`, the IC50 with SK-BR-3 and in the test with MCF7 was greater than 100 µM each time.

In the case of `CO[C@@H]1[C@@H](O)[C@@H](O)[C@H](Oc2ccc3cc(-n4cc(-c5c[nH]c6ccccc56)nn4)c(=O)oc3c2C)OC1(C)C`, the values for the IC50 with SK-BR-3 and in the test with MCF7 were 8.17 µM and 18.3 µM, respectively.

As for `CO[C@@H]1[C@@H](OC(N)=O)[C@@H](O)[C@H](Oc2ccc3c(O)c(NC(=O)c4ccc(O)c(CC=C(C)C)c4)c(=O)oc3c2C)OC1(C)C` [NOVOBIOCIN], the IC50 – broadly, the concentration at which inhibition is half-maximal – with SK-BR-3 amounted to 475 µM; in the test with MCF7, 481 µM.

As to `Cc1c(O)ccc2cc(-n3cc(-c4ccccc4)nn3)c(=O)oc12`, the IC50 in the test with SK-BR-3 is 39 µM; with MCF7 it was 25.2 µM.

Regarding `CO[C@@H]1[C@@H](O)[C@@H](O)[C@H](Oc2ccc3cc(-n4cc(-c5ccccc5)nn4)c(=O)oc3c2C)OC1(C)C`, the IC50 was greater than 100 µM in the test on SK-BR-3 and 64.4 µM with MCF7.

Turning to `CC(=O)Oc1ccc2cc(-n3cc(-c4c[nH]c5ccccc45)nn3)c(=O)oc2c1C`, the inhibition entry in test [1] and in test [2] was “Dose-dependent effect” throughout. The figures for the IC50 in the test on SK-BR-3 and with MCF7 were 6.52 µM and 7.45 µM, respectively.

On to `COc1cccc(-c2cc(-c3cn(-c4cc5ccc(O)c(C)c5oc4=O)nn3)ccc2OC)c1`, for which the IC50 in the test with SK-BR-3 was determined as 44.9 µM; in the test with MCF7 it was 28 µM.

With `COc1cccc(-c2cc(-c3cn(-c4cc5ccc(O[C@@H]6OC(C)(C)[C@H](OC)[C@@H](O)[C@H]6O)c(C)c5oc4=O)nn3)ccc2OC)c1`, the IC50 with SK-BR-3 worked out at 21.2 µM; in the test on MCF7, 13.2 µM.

Turning to `Cc1c(O)ccc2cc(-n3cc(-c4cc5ccccc5[nH]4)nn3)c(=O)oc12`, the IC50 in the test on SK-BR-3 amounted to 42.5 µM; in the test on MCF7, 38.3 µM.

Regarding `Cc1c(O)ccc2cc(-n3cc(-c4ccc(N(C)C)cc4)nn3)c(=O)oc12`, the IC50 in the test on SK-BR-3 and in the test with MCF7 was greater than 100 µM each time.

Take `Cc1c(O)ccc2cc(-n3cc(-c4ccc(F)cc4F)nn3)c(=O)oc12`: the IC50 was found to be 34.2 µM with SK-BR-3 and 33.5 µM in the test with MCF7.

`Cc1c(O)ccc2cc(-n3cc(/C=C/c4ccccc4)nn3)c(=O)oc12`: the IC50 in the test with SK-BR-3 was found to be 33.9 µM; in the test with MCF7 it was 33.7 µM.

As to `COc1ccc(-c2cn(-c3cc4ccc(O)c(C)c4oc3=O)nn2)cc1`, the IC50 in the test with SK-BR-3 and with MCF7 was greater than 100 µM each time.

In the case of `CC(=O)Oc1ccc2cc(-n3cc(-c4ccc(N(C)C)cc4)nn3)c(=O)oc2c1C`, the inhibition result in test [1] was “inactive”. Besides, the IC50 in the test on SK-BR-3 and with MCF7 was greater than 100 µM in each case.

With `CC(=O)Oc1ccc2cc(-n3cc(-c4cc5ccccc5[nH]4)nn3)c(=O)oc2c1C`, the IC50 in the test on SK-BR-3 came out at 50.4 µM; in the test with MCF7, 76.1 µM.

For `CO[C@@H]1[C@@H](O)[C@@H](C)[C@H](Oc2ccc3cc(NC(=O)c4c[nH]c5ccccc45)c(=O)oc3c2C)OC1(C)C`, in test [3], the IC50 was 5.3 µM and 12.2 µM.

For the compound `CC(=O)Oc1ccc2cc(-n3cc(-c4ccccc4)nn3)c(=O)oc2c1C`, the IC50 amounted to 76.4 µM in the test with SK-BR-3 and 40.8 µM in the test on MCF7.

For `COc1cccc(-c2cc(-c3cn(-c4cc5ccc(OC(C)=O)c(C)c5oc4=O)nn3)ccc2OC)c1`, the IC50 turned out to be 50.8 µM in the test with SK-BR-3 and 42.4 µM in the test with MCF7.

For `CC(=O)Oc1ccc2cc(-n3cc(-c4ccc(C)cc4)nn3)c(=O)oc2c1C`, the IC50 with SK-BR-3 was 90.8 µM; in the test with MCF7, greater than 100 µM.

As to `CC(=O)Oc1ccc2cc(-n3cc(/C=C/c4ccccc4)nn3)c(=O)oc2c1C`, the IC50 with SK-BR-3 was determined as 65.1 µM; in the test on MCF7 it was 28.5 µM.

Regarding `COc1ccc(-c2cn(-c3cc4ccc(OC(C)=O)c(C)c4oc3=O)nn2)cc1`, the IC50 in the test on SK-BR-3 and in the test on MCF7 was greater than 100 µM each time.

Regarding `Cc1ccc(-c2cn(-c3cc4ccc(O)c(C)c4oc3=O)nn2)cc1`, the figures for the IC50 in the test with SK-BR-3 and in the test on MCF7 were greater than 100 µM and 23.2 µM, respectively.
